We go through 13 molecules from PubChem BioAssay.

Experiment [1] is described as follows: inhibitors of TNFa-induced NFkB p65 translocation, primary screen, imaging, HUVEC, MLSMR starter and 10KST1 sets (AID 438;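 active = inhibition above 20% together with a positive visual image hit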;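 also: compound added about 3h40 before a 20 min TNFalpha stimulation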;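 as to inhibition: signal is the nuclear over cytoplasmic p65 intensity ratio per well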). To be noted: HUVEC TNFa-induced p65 nuclear translocation; cell count: measured here: nuclei count (cytotoxicity indicator), at 2.08 µM; inhibition: at 2 µM, stronger effect = higher value, 0% TNFa-plus-vehicle, 100% no-TNFa wells.
A short description of experiment [2]: inhibitors of mutant huntingtin aggregation, primary screen, imaging, exon1htt(103Q)mCFP cells, high-content imaging (AID 483;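 active = visual image review flags a hit and inhibition of aggregation exceeds 20%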;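 also: compound exposure lasted 3 days before fixation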;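 as to nuclei count: percent of the per-plate median nuclei count of sample wells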). To be noted: exon1htt(103Q)mCFP cell line, aggregate imaging, at 2 µM; inhibition of aggregation: stronger effect = higher value; nuclei count: measured here: cell count, toxicity.
The nature of experiment [3]: inhibitors of E-selectin induction by TNFa, primary screen, imaging, HUVEC, immunofluorescence, MLSMR starter and 10KST1 sets (AID 487;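 active = visually confirmed hit in the image check and inhibition above 20%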;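 as to inhibition: signal is fraction of cell area covered by stained E-selectin grains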;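 as to nuclei count: 100% = median nuclei count of all wells on the same plate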). To be noted: HUVEC TNFalpha-induced E-selectin immunofluorescence imaging, at 2 µM; inhibition: stronger effect = higher value; nuclei count: measured here: cell number, toxicity.
In experiment [4] the target is Voltage-gated potassium channel subunit beta-2 (Rattus norvegicus) (UniProt P62483). The experiment is described as follows: KvBeta enzyme negative modulators, primary screen, biochemical, NADPH fluorescence (AID 622;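 active = fluorescence slope higher than the sample average by over 3 SD, cut at about -0.22 in these data, passing the limit was not always enough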;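 also: slope of raw intensity against log time taken from 70 to 1610 s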). To be noted: recombinant KvBeta, 4-cyanobenzaldehyde reduction, at 10 µM, stronger effect = higher value.
Chain of Voltage-gated potassium channel subunit beta-2 (Rattus norvegicus) (P62483 whole entry, looked up): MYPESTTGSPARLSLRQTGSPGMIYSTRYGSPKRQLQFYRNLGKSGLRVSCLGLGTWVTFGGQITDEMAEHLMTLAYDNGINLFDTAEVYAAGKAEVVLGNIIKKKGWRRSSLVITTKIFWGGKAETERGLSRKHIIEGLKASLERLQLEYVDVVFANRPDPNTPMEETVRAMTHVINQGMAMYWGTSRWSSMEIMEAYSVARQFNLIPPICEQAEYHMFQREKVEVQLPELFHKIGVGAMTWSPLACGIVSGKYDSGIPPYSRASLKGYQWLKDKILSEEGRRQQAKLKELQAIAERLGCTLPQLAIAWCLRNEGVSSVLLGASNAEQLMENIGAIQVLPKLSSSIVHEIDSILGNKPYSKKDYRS
Experiment [5] shares this target. Nature of the experiment: KvBeta positive modulators, primary screen, biochemical, NADPH fluorescence (AID 623;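 active = NADPH fluorescence slope more negative than the mean of all samples by about 3 SD, 99.7% confidence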;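 also: fluorescence intensity change per second fitted from 20 to 320 s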). To be noted: Recombinant KvBeta, NADPH fluorescence decrease slope, 10 min; at 10 µM; stronger effect = lower value.
Experiment [6] has as its target Alpha-2C adrenergic receptor (Homo sapiens) (UniProt P18825). The experiment is described as follows: modulators of alpha2C/GIRK thallium flux, primary screen, cell-based, HEK293 alpha2C/GIRK1/2 (AID 624).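 Also: slope of fluorescence ratio to pre-addition baseline per second over 15 to 24 s.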 To be noted: thallium flux BTC fluorescence, at 10 µM, actives lie on both sides.
The nature of experiment [7]: inhibitors of larval lipid processing in zebrafish, primary screen, whole organism, PED6 fluorescence, gall bladder and intestine (AID 686;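 active = a full or partial loss of lipid-probe fluorescence in the fish gall bladder, intestine or both, judged by eye; inactive = no fluorescence loss, or compound toxic to the fish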;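 also: signal comes from phospholipase A2 cleavage of quenched PED6 carried via bile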). To be noted: Zebrafish larvae PED6 lipid processing, fluorescence scoring; screened at 20 µM (by protocol). The essentials: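 Doses: 20 µM single dose. Test system: live zebrafish larvae aged 5-7 days, whole organism. Quantity: five larvae per well. Measured by: By-eye fluorescence microscopy. Reagent: ingested quenched lipid PED6 at 100 nM. Read-out: visual per-well fluorescence inhibition score. Times: overnight exposure of larvae to compound plus PED6.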

The nature of experiment [8]: inhibitors of Sendai virus-induced IRF3 signaling, primary screen, TLR/RLR signaling modifier project, cell-based, Sendai virus stimulus, luciferase, 10K MLSCN set (AID 602276;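 active = inhibition at or above 50% at 10 µM; inactive = inhibition below 50%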;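 also: firefly luciferase from ISG56 promoter only with Renilla not read in this screen; 0% = Sendai virus plus DMSO and 100% = medium plus DMSO without virus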). The conditions noted are these: HEK293 RL24 IRF3 luciferase reporter, at 10 µM, stronger effect = higher value.
A short description of experiment [9]: inhibitors of poly I:C-induced TLR3 signaling, primary screen, cell-based, poly I:C stimulus, luciferase, 10K MLSCN set (AID 602277;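 active = inhibition of the reporter signal at or above 50%; inactive = inhibition below 50%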). The conditions noted are these: HEK293-TLR3 RL24 IRF3 luciferase reporter, at 10 µM, stronger effect = higher value. (Reporter assays use an easily measured gene product as a stand-in for the process of interest.)

The source made the active and inactive calls.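 The calls were made as follows, unless noted: active = fluorescence slope after compound addition differing from the mean of all screened samples at 99.7% confidence, in either direction; inactive = the rest.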

Chain of Alpha-2C adrenergic receptor (Homo sapiens) (P18825 whole entry, looked up): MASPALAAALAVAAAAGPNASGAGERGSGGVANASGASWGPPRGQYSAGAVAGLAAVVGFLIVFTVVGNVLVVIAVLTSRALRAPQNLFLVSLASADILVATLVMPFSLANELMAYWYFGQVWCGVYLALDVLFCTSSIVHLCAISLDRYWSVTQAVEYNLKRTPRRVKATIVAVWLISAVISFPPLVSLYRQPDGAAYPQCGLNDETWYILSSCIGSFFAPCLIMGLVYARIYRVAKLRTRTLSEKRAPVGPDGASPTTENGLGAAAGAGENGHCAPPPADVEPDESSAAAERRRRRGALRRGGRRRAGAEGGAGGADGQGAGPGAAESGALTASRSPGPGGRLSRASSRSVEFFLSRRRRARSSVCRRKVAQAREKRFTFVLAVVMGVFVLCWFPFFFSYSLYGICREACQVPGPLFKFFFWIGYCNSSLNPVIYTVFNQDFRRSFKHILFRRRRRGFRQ

A word on the inhibition: it is the relative decrease from the control value, in per cent. As for `CCn1cnc2sc(C(=O)Nc3ccc4c(c3)OCO4)c(C)c2c1=O`, the cell count in experiment [1] was 473. The inhibition is -14.7% (inactive) in experiment [1], -47.6% (inactive) in [3], -47.3% (inactive) in experiment [8] and -111% (inactive) in [9]. In addition, in experiment [2], the inhibition of aggregation is 7.4% (inactive). Also, the nuclei count in experiment [2] worked out at 102%; in experiment [3], 90.6%. Also, in [4], the fluorescence slope is -0.361 (inactive). Further, in experiment [5], the NADPH fluorescence slope is -7e-05 (inactive). For the same molecule, the slope in experiment [6] is 0.00678 (inactive). Further, the molecule was classed as inactive in experiment [7].
In the case of `Cc1cc(C(=O)COc2cccc3cccnc23)c(C)n1C`, in experiment [1], the cell count is 703. The inhibition was 1.8% (inactive) in experiment [1], -154% (inactive) in experiment [3], -44.6% (inactive) in experiment [8] and -68% (inactive) in [9]. In addition, the inhibition of aggregation in [2] was -22.3% (inactive). For the same molecule, the nuclei count in experiment [2] was found to be 107%; in experiment [3], 117%. Moreover, in [4], the fluorescence slope is -0.327 (inactive). Also, the NADPH fluorescence slope in experiment [5] is -1.7e-05 (inactive). The slope in experiment [6] is 0.00438 (inactive). The result in [7] was inactive.
On to `COC(=O)c1cccc(NC(=O)CN2CCN(Cc3ccccc3)CC2)c1`, for which the cell count in experiment [1] stood at 382. Further, the inhibition was -6.1% (inactive) in experiment [1], -28.9% (inactive) in experiment [3], 12.8% (inactive) in [8] and 14.9% (inactive) in [9]. Moreover, the inhibition of aggregation in [2] is -15.3% (inactive). The nuclei count was found to be 124% in experiment [2] and 121% in [3]. Moreover, the fluorescence slope in experiment [4] was -0.372 (inactive). Besides, the NADPH fluorescence slope in experiment [5] was -9.8e-07 (inactive). For the same molecule, the slope in experiment [6] was 0.0056 (inactive). Besides, the molecule was classed as inactive in experiment [7].
Regarding `Cc1cc(NC(=O)Cc2c(F)cccc2Cl)no1`, in experiment [1], the cell count amounted to 586. For the same molecule, the inhibition in [1] is -1.1% (inactive); in experiment [3], 34.2% (inactive); in [8], 14.4% (inactive); in [9], 19.6% (inactive). Besides, in [2], the inhibition of aggregation was -15.9% (inactive). Moreover, the figures for the nuclei count in experiment [2] and in experiment [3] were 99.9% and 94.3%, respectively. The fluorescence slope in experiment [4] was -0.44 (inactive). The NADPH fluorescence slope in experiment [5] was -2.5e-05 (inactive). Besides, the slope in experiment [6] was 0.00621 (inactive). In addition, the molecule was classed as inactive in experiment [7].
In the case of `Cn1c(=O)[nH]c(=O)c2c1nc(Br)n2CCCSc1nc2ccccc2o1`, in experiment [1], the cell count stood at 588. Besides, the inhibition in experiment [1] is -2.9% (inactive); in [3] it was -8.4% (inactive); in [8], 17.2% (inactive); in experiment [9], 9.4% (inactive). In addition, the inhibition of aggregation in [2] was -18.5% (inactive). Besides, the values for the nuclei count in experiment [2] and in experiment [3] were 112% and 100%, respectively. In experiment [4], the fluorescence slope is -0.352 (inactive). For the same molecule, the NADPH fluorescence slope in experiment [5] was -6.5e-05 (inactive). Moreover, in experiment [6], the slope was 0.00502 (inactive). In addition, in [7], the outcome was inactive.
Take `Cc1nnc(SCCCn2c(N3CCCCC3)nc3c2c(=O)[nH]c(=O)n3C)s1`: in experiment [1], the cell count is 382. The inhibition in experiment [1] was -2.4% (inactive); in experiment [3], -64.9% (inactive); in [8] it was 8.32% (inactive); in experiment [9], 17.6% (inactive). The inhibition of aggregation in experiment [2] was -17.5% (inactive). In addition, the nuclei count in experiment [2] stood at 109%; in experiment [3], 93.7%. Moreover, the fluorescence slope in experiment [4] is -0.458 (inactive). In addition, in experiment [5], the NADPH fluorescence slope was -1.1e-05 (inactive). Further, in [6], the slope was 0.00412 (inactive). Moreover, the molecule was called inactive in experiment [7].
Take `COC(=O)c1ccccc1NC(=O)C12CCC(C)(C(=O)O1)C2(C)C` (stereo unspecified): the cell count in [1] came out at 358. Also, the inhibition in experiment [1] is 1.7% (inactive); in experiment [3], 29.1% (inactive); in experiment [8] it was 20.2% (inactive); in experiment [9], 22.6% (inactive). The inhibition of aggregation in experiment [2] was -12.1% (inactive). In addition, the nuclei count in experiment [2] was found to be 106%; in [3] it was 92.7%. In addition, the fluorescence slope in experiment [4] was -0.433 (inactive). The NADPH fluorescence slope in [5] is -4.4e-05 (inactive). For the same molecule, the slope in [6] was 0.00406 (inactive). In experiment [7], the call was inactive.
Turning to `CCN(C(=O)c1cccs1)c1nnc(-c2ccncc2)s1`, in [1], the cell count came to 737. Moreover, the inhibition in [1] is -7.1% (inactive); in [3], -80% (inactive); in [8], -7.04% (inactive); in [9], -41.1% (inactive). Moreover, in experiment [2], the inhibition of aggregation is -14.4% (inactive). The nuclei count was found to be 104% in experiment [2] and 115% in [3]. Also, in experiment [4], the fluorescence slope was -0.374 (inactive). For the same molecule, the NADPH fluorescence slope in [5] was -7.1e-05 (inactive). Further, in experiment [6], the slope is 0.00498 (inactive). The result in [7] was inactive.
As for `Cc1ccc(C)c(CSc2nnc(CCN)o2)c1`, in experiment [1], the cell count was found to be 431. For the same molecule, the inhibition was -14.5% (inactive) in [1], -41.1% (inactive) in experiment [3], 6.22% (inactive) in experiment [8] and 10.2% (inactive) in [9]. In addition, the inhibition of aggregation in [2] was 2.5% (inactive). Further, the nuclei count in [2] was 65.3%; in experiment [3] it was 103%. For the same molecule, the fluorescence slope in [4] is -0.462 (inactive). Moreover, the NADPH fluorescence slope in [5] is -9.3e-06 (inactive). In [6], the slope was 0.00535 (inactive). Also, the molecule was called inactive in experiment [7].
In the case of `COc1cccc(N2CCN(CC(=O)c3c[nH]c4ccc(OC)cc34)CC2C)c1` (stereo unspecified), the cell count in experiment [1] is 508. For the same molecule, the inhibition in experiment [1] was -6.7% (inactive); in experiment [3] it was -36.3% (inactive); in experiment [8], 12.4% (inactive); in experiment [9] it was 16% (inactive). The inhibition of aggregation in [2] was 6% (inactive). In addition, the nuclei count in experiment [2] was determined as 85.4%; in experiment [3] it was 103%. Also, the fluorescence slope in experiment [4] is -0.368 (inactive). For the same molecule, the NADPH fluorescence slope in experiment [5] was -3.9e-05 (inactive). In addition, in experiment [6], the slope is 0.00529 (inactive). In [7], the call was inactive.
`Cc1c(C)n(C(=O)CN2CCN(c3ccccn3)CC2)c2ccccc12`: in experiment [1], the cell count was found to be 428. Also, the inhibition was 2.3% (inactive) in [1], 3.5% (inactive) in experiment [3], 8.12% (inactive) in [8] and 11.3% (inactive) in experiment [9]. Further, the inhibition of aggregation in experiment [2] is 2.9% (inactive). Further, the nuclei count is 95.7% in experiment [2] and 131% in experiment [3]. Moreover, in experiment [4], the fluorescence slope was -0.376 (inactive). The NADPH fluorescence slope in experiment [5] is -3.7e-05 (inactive). In [6], the slope was 0.00497 (inactive). The outcome in [7] was inactive.
Turning to `CC(CCc1ccccc1)NC(=O)C1CCN(S(=O)(=O)c2cnc[nH]2)CC1` (stereo unspecified), in experiment [1], the cell count was determined as 554. The inhibition in [1] is -20.8% (inactive); in experiment [3], 16.4% (inactive); in experiment [8], 9.51% (inactive); in experiment [9] it was 18% (inactive). In addition, the inhibition of aggregation in experiment [2] is -7.9% (inactive). In addition, the nuclei count in experiment [2] amounted to 107%; in experiment [3], 110%. Also, the fluorescence slope in [4] was -0.367 (inactive). The NADPH fluorescence slope in [5] is -5.5e-05 (inactive). Moreover, the slope in [6] is 0.00556 (inactive). Moreover, in experiment [7], the molecule was called inactive.
As to `COc1cc(NC(=O)Nc2cccc(C(C)=O)c2)cc(OC)c1OC`, the cell count in [1] worked out at 674. For the same molecule, the inhibition is -9.3% (inactive) in [1], -136% (inactive) in experiment [3], 14% (inactive) in experiment [8] and 12.9% (inactive) in experiment [9]. In experiment [2], the inhibition of aggregation is -22% (inactive). Moreover, the nuclei count is 99.7% in experiment [2] and 97.7% in [3]. Also, the fluorescence slope in [4] was -0.438 (inactive). In experiment [5], the NADPH fluorescence slope was -4.1e-05 (inactive). For the same molecule, the slope in experiment [6] was 0.00508 (inactive). Besides, the molecule was classed as inactive in [7].
